High-throughput results from PubChem.
This is a sample that favours compounds with a hit; in the whole collection about 2.5% have one here.
KLK7 zymogen act: activators of human kallikrein-7 zymogen; P49862; purified proKLK7, EDANS-DABCYL substrate fluorescence; 100% is mature enzyme control, 0% vehicle; activation, % at 7 µM; 370,000 compounds, 0.9% hits; AID 652039;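 active means activation above the mean of all tested compounds plus 3 SD, computed per campaign excluding outliers beyond control limits, cut at about 13% in these data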
ADAM10 inh: inhibitors of human ADAM10. O14672. recombinant ADAM10, EDANS/DABCYL FRET peptide cleavage, 3 h. inhibition, % at 7 µM. 370,000 compounds, 0.62% hits. AID 720582;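 active means inhibition above a per-campaign cutoff equal to the mean of compounds falling between control-based bounds plus 3 SD, cut at about 20% in these data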;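 further: 0% = DMSO wells while the 100% control is not disclosed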
Target sequence (O14672 214-748 limits assumed): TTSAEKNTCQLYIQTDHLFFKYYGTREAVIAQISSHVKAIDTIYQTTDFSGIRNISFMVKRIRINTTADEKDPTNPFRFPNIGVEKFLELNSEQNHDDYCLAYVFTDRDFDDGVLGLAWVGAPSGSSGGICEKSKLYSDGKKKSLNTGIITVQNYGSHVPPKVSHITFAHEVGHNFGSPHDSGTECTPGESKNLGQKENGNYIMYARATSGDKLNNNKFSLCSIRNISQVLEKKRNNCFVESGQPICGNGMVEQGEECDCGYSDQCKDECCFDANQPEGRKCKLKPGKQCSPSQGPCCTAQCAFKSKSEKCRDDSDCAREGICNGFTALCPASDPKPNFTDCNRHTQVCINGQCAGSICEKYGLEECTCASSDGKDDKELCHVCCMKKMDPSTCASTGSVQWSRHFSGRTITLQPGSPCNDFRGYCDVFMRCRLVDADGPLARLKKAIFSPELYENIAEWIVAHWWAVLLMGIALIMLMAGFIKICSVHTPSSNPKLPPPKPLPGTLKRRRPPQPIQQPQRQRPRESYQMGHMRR
ADAM17 inh: ADAM17 inhibition, QFRET primary screen; 370,000 compounds, 0.83% hits; recombinant ADAM17, EDANS/DABCYL FRET peptide cleavage; P78536; inhibition, % at 6.95 µM; AID 720648;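 active means inhibition above the mean of compounds lying between control limits plus 3 SD, set per campaign, cut at about 8.5% in these data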;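 further: 0% = DMSO-only wells as the low control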
JMJD2C inh: human JMJD2C demethylase inhibition. GST-JMJD2C(1-420) H3K9me3 demethylation, DELFIA europium. 330,000 compounds, 0.069% hits. inhibition, % at 2.35 µM. AID 2099. Q9H3R0;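 active means more than half of a compound's replicate wells show inhibition beyond 50%, single wells judged on their own value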;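 further: signal counts dimethyl H3K9 product captured on neutravidin plate; 0% = median of DMSO wells and 100% = 0.3 times that DMSO median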
NR2E3 ag-1: NR2E3 (human) agonism. Q9Y5X4. GST-NR2E3/biotin-RetCOR TR-FRET, 1536-well. inhibition of corepressor binding, % at 4.78 µM. 320,000 compounds, 0.12% hits. AID 2300;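 active means percent inhibition above the cutoff of mean plus 3 SD of all tested compounds, set per screening campaign, cut at about 20% in these data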;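 further: 0% = DMSO wells and 100% = biotin wells as full block of FRET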
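Format: 1536-well format; test system: GST-NR2E3 and biotin-RetCOR proteins; read-out basis: percent inhibition of TR-FRET ratio; timing: 5 h incubation at 4 °C; detection: time-resolved FRET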
NR2E3 ag-2: human photoreceptor-specific nuclear receptor agonism | Q9Y5X4 | CHO-S Gal4-NCOR/VP16-NR2E3 two-hybrid, luciferase | inhibition of corepressor binding, % at 3.98 µM | 360,000 compounds, 0.35% hits;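 active means inhibition above the mean of all tested compounds plus 3 SD, cut at about 70% in these data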;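 further: 0% = DMSO with NR2E3 transfected cells and 100% = cells lacking NR2E3 construct; higher means lower luciferase signal from less NR2E3 corepressor binding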
ADAM10 confirm: confirmation of inhibitors of human ADAM10 | shares compounds with ADAM10 inh | inhibition, % at 6.95 µM | ADAM10 QFRET peptide cleavage, EDANS fluorescence | 2,100 compounds, 1% hits;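 active means inhibition above about 20% chosen separately for each screening run, limit read from the data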;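 further: 0% = DMSO wells and 100% = marimastat wells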
ADAM17 counter: counter-screen for ADAM10 exosite inhibitors: inhibitors of human ADAM17; shares compounds with ADAM10 inh; ADAM17 QFRET peptide cleavage, EDANS fluorescence; inhibition, % at 6.95 µM; 2,100 compounds, 0.5% hits; AID 743214;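 active means mean triplicate inhibition above the solvent-only control wells' mean plus 3 SD, cut at about 12% in these data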;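 further: 0% = DMSO wells and 100% = marimastat wells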
Numbers without * were called inactive; x = no result given; ! = a repeat was not active.

SMILES	KLK7 zymogen act	ADAM10 inh	ADAM17 inh	JMJD2C inh	NR2E3 ag-1	NR2E3 ag-2	ADAM10 confirm	ADAM17 counter
O=C(NC1CCCCC1)[C@H](CSCc1ccccc1)N1Cc2ccccc2C1=O	0	22*	7	3	0	-14	1	0
N#CCC(CNc1ncc(C(F)(F)F)cc1Cl)OC(=O)c1cccc([N+](=O)[O-])c1 (stereo not drawn)	0	21*	8	2	2	16	0	1
Nc1c(Cl)cc(-c2csc(N3CCCC3c3nc4cc(Cl)c(Cl)cc4n3CCCO)n2)cc1Cl (stereo not drawn)	0	5	0	-2	4	-4	x	x
COc1ccc(-n2ncc3c(N4CCCCC4)ncnc32)cc1	x	x	x	7	0	40	x	x
O=S(=O)(c1ccc(F)c(F)c1F)N1CCN(c2ncnc3sccc23)CC1	0	1	-1	-15	x	22	x	x
COC(=O)[C@]12C[C@H](CC(=O)NCCC(C)C)C(=O)N(Cc3ccco3)C1=C[C@H](COCc1ccccc1)O[C@@H]2C	0	53*	-4	x	x	x	1	0
Fc1ccc(Cn2c(SCc3ccc(F)c(F)c3)nnc2C(F)(F)F)cc1	0	8	3	2	6	-17	x	x
C/C(=N\NC(=S)NCc1ccccc1)c1cccc(Br)c1	0	21*	4	-27	4	25	8	4
CC1CCN(C(=O)COC(=O)CCCN2C(=O)c3cccc4cccc(c34)C2=O)CC1	4	-204	-77	8	x	-6	x	x
O=S(=O)(Nc1cccc(-c2ccc(N3CCCCCC3)nn2)c1)c1ccc(C(F)(F)F)cc1	0	24*	7	-46	-5	-33	6	3
CC1(C)CC(=O)c2c(oc3cc(O)c(O)cc23)C1	0	21*	2	-12	0	-27	4	2
Cc1ccc(C2C(C#N)=C(N)SC(N)=C2C#N)cc1	-1	-46	-11	x	x	-3	x	x
COC(=O)[C@]12C[C@H](CC(=O)NCc3cccc(C(F)(F)F)c3)C(=O)N(Cc3cccc4ccccc34)C1=C[C@H](C(C)C)O[C@@H]2C1CC1	0	25*	3	x	x	x	10	3
O=C(CCC(=O)N1CCOc2ccccc21)NCCCN1CCN(Cc2ccccc2)CC1	0	-17	-4	-4	5	-10	x	x
O=[N+]([O-])c1cc(F)c2cccnc2c1O	1	-2	-1	0	3	29	x	x
Cc1ccc(Cl)cc1N1CCN(C(=O)c2ccc(CS(=O)Cc3ccc(Cl)cc3)o2)CC1 (stereo not drawn)	0	23*	3	2	1	-4	3	2
CCOC(=O)CC(=O)CSc1nc(CC)c(C)cc1C#N	6	-5	-12	10	2	-6	x	x
Cc1cccc([C@@H]2[C@@H]3C(=O)N(Cc4ccccc4)C(=O)[C@@H]3[C@]3(Cc4ccccc4)C(=O)N(c4ccccc4)C(=O)N23)c1	0	22*	4	3	-1	-7	2	2
O=[N+]([O-])c1ccc(N/N=C/c2cccc(O)c2O)c(S(=O)(=O)N2CCOCC2)c1	-3	30*	8	-13	1	-13	7	3
NC(=O)c1ccccc1NC(=O)CN1CCN(Cc2ccc(Cl)cc2Cl)CC1	0	-10	-5	0	-1	11	x	x
CC(C)C(=O)OCC(=O)Nc1ccc(N=Nc2ccccc2)cc1	0	25*	7	-7	1	-90	0	1
CCOC(=O)[C@@]12CN(C(=O)OC(C)(C)C)CC=C1N(Cc1ccc(OC)cc1)C(=O)[C@H]2CC(=O)N1CCCC1	0	-12	-1	x	x	x	x	x
Cn1nnc(NC(=O)c2ccc(C(C)(C)C)cc2)n1	-1	35*	-1	9	1	-12	2	1
CC(=O)[C@H]1CC[C@H]2[C@@H]3CCC4=CC(=O)CC[C@]4(C)[C@H]3CC[C@]12C	1	21*!	7	-2	1	12	4	1
CN1CCN(Cc2cc(=O)oc3cc4c(cc23)CCC4)CC1	1	-37	-7	18	3	-16	x	x
SMILES	KLK7 zymogen act	ADAM10 inh	ADAM17 inh	JMJD2C inh	NR2E3 ag-1	NR2E3 ag-2	ADAM10 confirm	ADAM17 counter
CC1(C(=O)Nc2cccc(C#N)c2)CCN1C(=O)CCc1ccccc1 (stereo not drawn)	0	0	-1	x	x	34	x	x
CC(=O)Nc1ccc(-c2ccnc3c2CC(C)(C(=O)Nc2ccccc2)O3)cc1 (stereo not drawn)	0	-6	-1	x	x	-15	x	x
CN(C(=O)c1ccncc1)c1nnc(-c2ccncc2)s1	x	x	x	23	2	-11	x	x
Cc1cccc(C(=O)NN2C(=O)C3C(c4ccccc4)C=CC(c4ccccc4)C3C2=O)c1 (stereo not drawn)	0	20*	8	-5	-3	-12	5	2
C=CCn1c(COc2ccccc2)nnc1SCC(=O)Nc1ccc(Oc2ccccc2)cc1	0	21*	6	x	x	x	3	0
CCOC(=O)C1CCN(C(=O)Cn2c(=O)c3cccn3c3cccnc32)CC1	-1	-26	-7	16	-1	-4	x	x
Cc1c(C(=O)N(CCC#N)c2ccccc2)sc2nc3n(c(=O)c12)CCCC3	0	-3	-3	7	-3	-6	x	x
C[C@]12C(=O)N(c3ccc(Br)cc3)C(=O)N1[C@@H]1c3ccccc3OC[C@@H]1[C@H]2c1ccccc1	1	23*	8	-2	-3	15	7	1
